# Laboratory results taken from ChEMBL document CHEMBL1681759, “Synthesis and biological evaluation of benzimidazole-5-carbohydrazide derivatives as antimalarial, cytotoxic and antitubercular agents” (Bioorg Med Chem, 2011).
# What was measured:
# [1] = Cytotoxicity against mouse 3T3 cells assessed as growth inhibition after 48 hrs by sulforhodamine B assay; format: cell-based; conditions: NIH3T3 cells
# In short: (§1)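 Cells were exposed to serial compound dilutions in 96-well plates for 48 h at 37 °C alongside solvent controls. Growth was read colorimetrically by sulforhodamine B. GI50 is the concentration giving a 50% reduction in absorbance versus solvent-treated controls, derived by linear regression.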
# K562 = assay: Cytotoxicity against human K562 cells assessed as growth inhibition after 48 hrs by sulforhodamine B assay; format: functional; conditions: K562, 48 h; in short: as §1
# Plasmodium berghei [2] = assay: Antimalarial activity against chloroquine-susceptible Plasmodium berghei ANKA infected in Balb-C mouse assessed as inhibition parasitemia at 20 mg/kg, ip qd for 4 days […]; format: functional; conditions: 96 h, route intraperitoneal
# In short: (§2)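 Balb-C mice (18–23 g, n = 6) were infected iv in the caudal vein with 10⁶ P. berghei ANKA-infected RBCs. Dosing started 2 h post-infection: 20 mg/kg ip once daily for 4 days, DMSO stock diluted in Saline-Tween 20 (2%). Chloroquine 25 mg/kg served as positive control; untreated mice were controls. Parasitemia was read on day 4 from Giemsa smears, and survival days were recorded.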
# Plasmodium berghei [3] = assay: Antimalarial activity against chloroquine-susceptible Plasmodium berghei ANKA infected in Balb-C mouse; format: functional, organism-based; in short: as §2
# [4] = system: Mycobacterium tuberculosis; assay: Antimycobacterial activity against Mycobacterium tuberculosis H37Rv after 5 days by tetrazolium microplate assay; format: functional; conditions: 120 h
# In short: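 Tetrazolium microplate assay run in 7H9GC broth. DMSO stocks (4 mg/mL) were diluted to final 0.4–25 µg/mL. Isoniazid (0.125–32 µg/mL) and rifampin (0.063–16 µg/mL) were positive controls; inoculum-only and DMSO controls were included. Plates were incubated 5 days at 37 °C, then an MTT-Tween 80 mix was added and incubation continued 24 h at 37 °C. Run in triplicate. MIC = lowest concentration preventing the yellow-to-purple colour change.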
# [5] = Inhibition of beta-hematin formation assessed as inhibition of […] polymerization at […] after 48 hrs; format: functional
# In short: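 Hemin chloride (50 µL, 4 mM in DMSO) was mixed in triplicate with compound in DMSO; water or DMSO served as controls. Reaction was started with acetate buffer (0.2 M, pH 4.4) and run 37 °C for 48 h. The pellet was DMSO-washed twice, dissolved in 0.2 N NaOH, diluted 1:2 in 0.1 N NaOH, and read at 405 nm as % inhibition of FP polymerization.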
# DU-145 = assay: Cytotoxicity against human DU145 cells assessed as growth inhibition after 48 hrs by sulforhodamine B assay; format: functional; conditions: DU-145, 48 h; in short: as §1
# MCF7 = assay: Cytotoxicity against human MCF7 cells assessed as growth inhibition after 48 hrs by sulforhodamine B assay; format: functional; conditions: MCF7, 48 h; in short: as §1
# [6] = Cytotoxicity against african green monkey Vero cells assessed as growth inhibition after 48 hrs by sulforhodamine B assay; format: cell-based; conditions: chlorocebus sabaeus; in short: as §1
# M14 = assay: Cytotoxicity against human M14 cells assessed as growth inhibition after 48 hrs by sulforhodamine B assay; format: functional; conditions: M14, 48 h; in short: as §1
# NCI-H460 = assay: Cytotoxicity against human H460 cells assessed as growth inhibition after 48 hrs by sulforhodamine B assay; format: functional; conditions: NCI-H460, 48 h; in short: as §1
# Plasmodium berghei [7] = assay: Antimalarial activity against chloroquine-susceptible Plasmodium berghei ANKA assessed as inhibition of trophozoite extract-mediated mouse hemoglobin hydrolysis at 10 mM after 18 hrs by SDS-PAGE; format: functional
# In short: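 Trophozoite extract came from P. berghei-infected mouse blood at 30–50% parasitemia: RBCs percoll-purified (80–70%), saponin-lysed, then freeze–thawed three times. Substrate was native haemoglobin from uninfected mouse erythrocytes lysed in water. The mix held GSH and acetate buffer (0.2 M, pH 5.4). Compound was added in DMSO and incubated 37 °C, 18 h. Reactions were stopped with reduced sample buffer.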
# HT-29 = assay: Cytotoxicity against human HT-29 cells assessed as growth inhibition after 48 hrs by sulforhodamine B assay; format: functional; conditions: HT-29, 48 h; in short: as §1
# Plasmodium berghei [8] = assay: Antimalarial activity against chloroquine-susceptible Plasmodium berghei ANKA infected in Balb-C mouse assessed as mouse survival days at 20 mg/kg, ip qd for 4 days […] relative to untreated control; format: functional; conditions: route intraperitoneal
SMILES,GI50 at 48 h [1],GI50 (K562),inhibition in vivo at 20 mg/kg (Plasmodium berghei [2]),IC50 (Plasmodium berghei [3]),MIC [4],inhibition [5],GI50 (DU-145),GI50 (MCF7),GI50 at 48 h [6],GI50 (M14),GI50 (NCI-H460),inhibition at 10000 µM (Plasmodium berghei [7]),GI50 (HT-29),Survival (Plasmodium berghei [8])
COc1ccc(C(=O)NNC(=O)c2ccc3[nH]c(-c4ccc([N+](=O)[O-])o4)nc3c2)cc1OC,31.2 µg/mL,15.6 µg/mL,4.8%,8.71 µM,> 25 µg/mL,94.8%,15.6 µg/mL,31.2 µg/mL,62.5 µg/mL,15.6 µg/mL,15.6 µg/mL,34.5%,15.6 µg/mL,12.2 days
O=C(O)c1ccc2[nH]c(-c3ccc([N+](=O)[O-])o3)nc2c1,62.5 µg/mL,250 µg/mL,4.02%,8.43 µM,> 25 µg/mL,95.4%,125 µg/mL,> 250 µg/mL,> 250 µg/mL,250 µg/mL,125 µg/mL,0%,250 µg/mL,17 days
